Laboratory results: ChEMBL document CHEMBL3616379, “From carbohydrates to drug-like fragments: Rational development of novel α-amylase inhibitors” (Bioorg Med Chem, 2015)
Blank lines part the entries; values can stand above or below the molecule they belong to. Activity calls are given as the source filed them. The calls are words filed in the database; no cut-off is given here.

Tests used:
[1] = molecular target: T1, Pancreatic alpha-amylase (Homo sapiens, UniProt P04746); test: Inhibition of human pancreatic alpha-amylase assessed as hydrolysis of G3F by Dixon plot analysis
T1 sequence (P04746 whole entry): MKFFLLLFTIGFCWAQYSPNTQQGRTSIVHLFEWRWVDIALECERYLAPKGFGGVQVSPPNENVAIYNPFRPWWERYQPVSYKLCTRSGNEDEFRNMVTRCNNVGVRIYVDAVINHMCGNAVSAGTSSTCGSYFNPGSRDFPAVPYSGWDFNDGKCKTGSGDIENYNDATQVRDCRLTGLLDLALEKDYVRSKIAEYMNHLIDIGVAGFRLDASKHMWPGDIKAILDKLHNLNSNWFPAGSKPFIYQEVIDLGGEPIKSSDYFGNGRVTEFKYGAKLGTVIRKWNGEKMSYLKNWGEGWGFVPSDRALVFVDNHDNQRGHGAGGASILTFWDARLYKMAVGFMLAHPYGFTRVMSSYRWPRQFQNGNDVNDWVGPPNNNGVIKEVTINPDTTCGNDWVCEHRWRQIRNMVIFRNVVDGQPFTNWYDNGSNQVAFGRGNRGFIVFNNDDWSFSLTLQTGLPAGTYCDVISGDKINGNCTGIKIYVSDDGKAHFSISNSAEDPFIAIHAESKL

[2] = molecular target: T2, Alpha-amylase 1A (Homo sapiens, UniProt P0DUB6); test: Inhibition of human salivary alpha-amylase using GalG2CNP as substrate by UV-Vis spectrophotometric analysis; settings: read-out: IC50
T2 sequence (P0DUB6 whole entry): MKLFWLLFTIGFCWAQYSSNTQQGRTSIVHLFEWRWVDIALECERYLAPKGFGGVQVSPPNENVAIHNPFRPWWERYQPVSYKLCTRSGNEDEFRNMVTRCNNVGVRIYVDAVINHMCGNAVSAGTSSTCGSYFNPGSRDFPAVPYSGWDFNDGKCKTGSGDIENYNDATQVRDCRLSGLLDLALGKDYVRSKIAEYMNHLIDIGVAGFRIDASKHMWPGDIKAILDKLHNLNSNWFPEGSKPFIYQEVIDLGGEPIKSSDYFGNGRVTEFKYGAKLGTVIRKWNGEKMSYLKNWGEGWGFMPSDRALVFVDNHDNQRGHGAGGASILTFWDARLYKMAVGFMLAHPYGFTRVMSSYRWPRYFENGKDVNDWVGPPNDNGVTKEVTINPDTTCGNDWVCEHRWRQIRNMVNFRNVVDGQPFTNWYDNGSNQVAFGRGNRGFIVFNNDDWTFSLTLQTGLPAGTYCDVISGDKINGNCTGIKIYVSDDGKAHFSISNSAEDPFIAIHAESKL

[3] = molecular target: T3, Alpha-amylase 1A (Homo sapiens) (UniProt P0DUB6); test: Potency index, ratio of BAS 04880564 IC50 to compound IC50 for human salivary alpha-amylase
T3 sequence (whole entry): T2 sequence (P0DUB6 whole entry)

[4] = molecular target: T3, Alpha-amylase 1A (Homo sapiens); test: Mixed type inhibition of human salivary alpha-amylase using GalG2CNP as substrate by Lineweaver-Burk plot analysis
In short: (§1)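 Inhibition mode assigned from Lineweaver-Burk plots. Human salivary α-amylase (2 nM) started reactions containing GalG2CNP (0.75–4 mM) and inhibitor in DMSO, in 50 mM MES pH 6.0 with 5 mM Ca(OAc)2, 51.5 mM NaCl, 152 mM NaN3 at 37°C. Rates from continuous 400 nm absorbance of released CNP.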

[5] = test system: Escherichia coli; test: Inhibition of Escherichia coli MurC ligase assessed as residual activity at 100 uM after 15 mins by Malachite green assay
[6] = Inhibition of malt alpha-amylase; settings: concentration not given here
[7] = Inhibition of Escherichia coli MurC ligase after 15 mins by Malachite green assay
[8] = molecular target: T3, Alpha-amylase 1A (Homo sapiens); test: Competitive inhibition of human salivary alpha-amylase using GalG2CNP as substrate by Lineweaver-Burk plot analysis; in short: as §1
[9] = molecular target: T1, Pancreatic alpha-amylase; test: Competitive inhibition of human pancreatic alpha-amylase by double reciprocal plot analysis
[10] = molecular target: T2, Alpha-amylase 1A; test: Non-competitive inhibition of human salivary alpha-amylase using GalG2CNP as substrate assessed as CNP liberation by Lineweaver-Burk plot analysis
In short: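 Same HSA/GalG2CNP system: 2 nM enzyme, 0.75-4 mM substrate, 50 mM MES pH 6.0 with Ca(OAc)2, NaCl, NaN3, 37°C, CNP followed continuously at 400 nm, inhibitor added from DMSO. Inhibition type was assigned from Lineweaver-Burk plots.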

[11] = molecular target: T3, Alpha-amylase 1A (Homo sapiens); test: Inhibition of human salivary alpha-amylase using GalG2CNP as substrate at 200 uM by UV-Vis spectrophotometric analysis
In short: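 Single-concentration test at 200 μM inhibitor against human salivary α-amylase (2 nM) with GalG2CNP substrate, 50 mM MES pH 6.0 containing 5 mM Ca(OAc)2, 51.5 mM NaCl, 152 mM NaN3, 37°C. Chloronitrophenol liberation monitored continuously at 400 nm by UV-Vis spectrophotometry.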

[12] = molecular target: Heat shock protein HSP 90-beta (Homo sapiens, UniProt P08238); test: Inhibition of HSP90 (unknown origin)
[13] = molecular target: T1, Pancreatic alpha-amylase; test: Inhibition of human pancreatic alpha-amylase
[14] = molecular target: T4, Pancreatic alpha-amylase (Homo sapiens) (UniProt P04746); test: Inhibition of human pancreatic alpha-amylase using CNPG3 as substrate by spectrophotometric analysis in presence of 40 mM G3F as donor compound and 25 mM 5FIdoF as acceptor compound relative to control
T4 sequence (whole entry): T1 sequence (P04746 whole entry)

Chain of Heat shock protein HSP 90-beta (P08238 whole entry): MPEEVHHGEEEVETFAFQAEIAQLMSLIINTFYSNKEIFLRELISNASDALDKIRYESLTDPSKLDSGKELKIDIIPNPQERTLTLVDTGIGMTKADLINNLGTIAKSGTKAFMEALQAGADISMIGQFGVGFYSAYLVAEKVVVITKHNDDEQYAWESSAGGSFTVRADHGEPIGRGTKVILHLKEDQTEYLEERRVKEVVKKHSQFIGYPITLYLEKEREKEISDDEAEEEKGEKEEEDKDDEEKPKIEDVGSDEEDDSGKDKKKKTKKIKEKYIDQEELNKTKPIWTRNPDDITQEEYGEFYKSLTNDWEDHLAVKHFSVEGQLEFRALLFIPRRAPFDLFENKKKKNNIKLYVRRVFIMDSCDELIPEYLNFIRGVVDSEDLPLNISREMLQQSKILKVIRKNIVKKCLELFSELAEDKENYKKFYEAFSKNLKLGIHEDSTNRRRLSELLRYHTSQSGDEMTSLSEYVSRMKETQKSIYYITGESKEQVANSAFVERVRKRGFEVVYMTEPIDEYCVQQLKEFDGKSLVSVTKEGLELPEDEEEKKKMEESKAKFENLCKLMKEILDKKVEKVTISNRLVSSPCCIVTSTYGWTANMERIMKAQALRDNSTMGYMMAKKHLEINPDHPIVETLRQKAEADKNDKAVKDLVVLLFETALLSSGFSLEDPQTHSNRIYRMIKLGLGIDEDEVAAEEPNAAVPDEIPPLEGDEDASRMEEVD

Compound: CO[C@H]1[C@H](O)[C@@H](O)[C@@H](O[C@H]2[C@H](O)[C@@H](O)[C@@H](O[C@H]3[C@H](O)[C@@H](O)/C(=N\O)N[C@@H]3CO)O[C@@H]2CO)O[C@@H]1CO
- Ki [1]: 25 µM

Compound: OC[C@H]1N/C(=N/O)[C@H](O)[C@@H](O)[C@@H]1O
- Ki [1]: 18000 µM

Compound: C[C@H]1O[C@H](O[C@H]2[C@H](O)[C@@H](O)[C@@H](OC[C@H]3OC4(NC(=S)NC4=O)[C@H](O)[C@@H](O)[C@@H]3O)O[C@@H]2CO)[C@H](O)[C@@H](O)[C@@H]1N[C@H]1C=C(CO)[C@@H](O)[C@H](O)[C@H]1O (stereo partly drawn)
- Ki [10]: 0.19 µM

Compound: COC1=C(O)C(=O)OC1C1COC(C)(C)O1 (stereo not drawn)
- inhibition [6]: 0%

Compound: C[C@H]1O[C@H](O[C@H]2[C@H](O)[C@@H](O)[C@@H](OC[C@H]3O[C@@H](O)[C@H](O)[C@@H](O)[C@@H]3O)O[C@@H]2CO)[C@H](O)[C@@H](O)[C@@H]1N[C@H]1C=C(CO)[C@@H](O)[C@H](O)[C@H]1O
- Ki [13]: 0.012 µM

Compound: OCC1OC(OC2C(O)C(O)C(F)OC2(F)CO)C(O)C(O)C1O (stereo not drawn)
- inhibition [14]: 90%

Next, values leading:

- IC50 [2]: 100 µM
- Ratio IC50 [3]: 1.38
- inhibition [4]: Active
- Activity [5]: 83%
Compound: CC(=O)c1cccc(Nc2nc(-c3ccc(O)cc3O)cs2)c1

- inhibition [6]: 99%
Compound: CC(=O)OCC(OC(C)=O)C1OC(O)=C(O)C1=O (stereo not drawn)

- IC50 [2]: 423 µM
- IC50 [7]: 347 µM
Compound: O=C(O)c1cc(Nc2nc(-c3ccc(O)cc3O)cs2)ccc1O

- IC50 [2]: 100 µM
- Inhibition mode [8]: Active
- Ratio IC50 [3]: 1.38
- Activity [5]: 90%
Compound: CN(C)c1ccc(Nc2nc(-c3ccc(O)cc3O)cs2)cc1

- Ki [9]: 3.6 µM
Compound: C[C@@H]1O[C@@H](O[C@@H]2CO[C@@H](Oc3c(O)cc(C4=C(O[C@@H]5O[C@@H](C)[C@H](O)[C@@H](O)[C@H]5O[C@@H]5O[C@H](COC(=O)/C=C/c6ccc(O)cc6)[C@@H](O)[C@H](O)[C@H]5O[C@@H]5O[C@H](CO)[C@@H](O)[C@H](O)[C@H]5O)C(=O)c5c(O)cc(O)cc5C4)cc3O)[C@H](O)[C@H]2O)[C@H](O)[C@H](O)[C@H]1O

- inhibition [11]: inactive
- IC50 [12]: > 50 µM
Compound: CCc1cc(C(=O)Cn2cnc3ccccc32)c(O)cc1O

- IC50 [2]: 165 µM
- Ratio IC50 [3]: 0.83
- IC50 [7]: 531 µM
Compound: NS(=O)(=O)c1ccc(Nc2nc(-c3ccc(O)cc3O)cs2)cc1
